Assay results taken from ChEMBL document CHEMBL3616462, “Synthesis and antiviral activity of maleopimaric and quinopimaric acids' derivatives” (Bioorg Med Chem, 2015).

How the values were obtained:
[1] = Selectivity index, ratio of CC50 for Influenza A virus (A/Viet Nam/1203/2004(H5N1)) infected MDCK cells to EC50 for antiviral activity against Influenza A virus (A/Viet Nam/1203/2004(H5N1)) infected in MDCK cells; format: toxicity, cell-based; settings: dog; read-out: Ratio CC50/EC50
[2] = Selectivity index, ratio of CC50 for Influenza A virus (A/California/07/2009(H1N1)) infected MDCK cells to EC50 for antiviral activity against Influenza A virus H1N1 (A/California/07/2009(H1N1)) infected in MDCK cells; format: toxicity, cell-based; settings: dog; read-out: Ratio CC50/EC50
[3] = Cytotoxicity against Influenza A virus (A/Viet Nam/1203/2004(H5N1)) infected MDCK cells; format: cell-based, Canis lupus familiaris; settings: dog
[4] = Antiviral activity against Influenza A virus (A/California/07/2009(H1N1)) infected in MDCK cells; format: functional, cell-based
[5] = Selectivity index, ratio of CC50 for Influenza A virus (A/Brisbane/10/2007(H3N2)) infected MDCK cells to EC50 for antiviral activity against Influenza A virus (A/Brisbane/10/2007(H3N2)); format: toxicity, cell-based; settings: dog; read-out: Ratio CC50/EC50
[6] = Antiviral activity against Influenza A virus (A/Viet Nam/1203/2004(H5N1)) infected in MDCK cells; format: functional, cell-based
[7] = Cytotoxicity against Influenza B virus (B/Florida/4/2006) infected MDCK cells; format: cell-based, Canis lupus familiaris; settings: dog
[8] = Selectivity index, ratio of CC50 for Influenza B virus (B/Florida/4/2006) infected MDCK cells to EC50 for antiviral activity against Influenza B virus (B/Florida/4/2006) in MDCK cells; format: toxicity, cell-based; settings: dog; read-out: Ratio CC50/EC50
[9] = Cytotoxicity against Influenza A virus (A/Brisbane/10/2007(H3N2)) infected MDCK cells; format: cell-based, Canis lupus familiaris; settings: dog
[10] = Cytotoxicity against Influenza A virus (A/California/07/2009(H1N1)) infected MDCK cells; format: cell-based, Canis lupus familiaris; settings: dog
[11] = Antiviral activity against Influenza A virus (A/Brisbane/10/2007(H3N2)) infected in MDCK cells; format: functional, cell-based
Influenza B virus = assay: Antiviral activity against Influenza B virus (B/Florida/4/2006) in MDCK cells; format: functional, cell-based; settings: B/Florida/4/2006, MDCK
Hepatitis C virus = assay: Antiviral activity against HCV infected in human Huh7ET cells assessed as reduction in HCV RNA-derived luciferase activity at 20 uM by luciferase reporter gene assay; format: functional, Hepacivirus hominis; settings: Huh-7
How it was run: (§1)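 HCV RNA replicon assay in Huh7 ET cells. Compounds were added in triplicate at a single concentration of 20 µM. Antiviral activity was read as HCV RNA-derived luciferase signal, expressed as % of control. Toxicity was read as β-actin RNA, % of control. SI = toxicity/antiviral activity. Interferon-α (2 IU/mL) was the positive control.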

[12] = Cytotoxicity against HBV infected human HepG2(2.2.15) cells; format: cell-based; settings: HBV infected HepG2(2.2.15) cells
How it was run: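 Toxicity was measured on confluent 2.2.15 cells alongside the primary anti-HBV assay. CC50 is given in µM.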

[13] = Toxicity against human Huh7ET cells assessed as reduction in beta-actin RNA levels at 20 uM; format: cell-based, Huh-7; settings: values are per cent of control; for response, % of control at 20 µM: Huh7ET cells
How it was run: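 HCV RNA replicon assay in Huh7 ET cells. Compounds were added in triplicate at a single concentration of 20 µM. Cytotoxicity was read as β-actin RNA as % of control, alongside HCV RNA-derived luciferase activity. Interferon-α (2 IU/mL) was the positive control.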

[14] = Selectivity index, ratio of toxicity against human Huh7ET cells assessed as reduction in beta-actin RNA levels at 20 uM to antiviral activity against HCV infected in human Huh7ET cells assessed as reduction in HCV RNA-derived luciferase activity at 20 uM by luciferase reporter gene assay; format: cell-based, Huh-7; settings: read-out: Selectivity Index; how it was run: as §1
Hepatitis B virus = assay: Antiviral activity against HBV infected in human HepG2(2.2.15) cells; format: functional, organism-based
How it was run: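 Primary anti-HBV screen in confluent 2.2.15 cells, run alongside a toxicity assay in the same cells. Compounds were supplied as DMSO solutions.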

[15] = Antiviral activity against SARS coronavirus Urbani infected in African green monkey Vero 76 cells; format: functional, cell-based; settings: Severe acute respiratory syndrome-related coronavirus
human papillomavirus 11 = assay: Antiviral activity against HPV11 infected in PHK cells epithelial raft cultures by standard AACF screening assay; format: functional, organism-based; settings: human papillomavirus 11, PHK
[16] = Cytotoxicity against HPV11 infected PHK cells epithelial raft cultures by standard AACF screening assay; format: cell-based; settings: human
[17] = Selectivity index, ratio of CC50 for human rhinovirus 2 infected MDCK cells to EC50 for antiviral activity against human rhinovirus 2 infected in MDCK cells; format: toxicity, cell-based; settings: dog, MDCK cells infected with human rhinovirus 2; read-out: Ratio CC50/EC50
[18] = Cytotoxicity against SARS coronavirus Urbani infected African green monkey Vero 76 cells; format: cell-based; settings: chlorocebus sabaeus, Vero 76 cells infected with SARS coronavirus Urbani
[19] = Cytotoxicity against Adenovirus Chicago 65089 infected human A549 cells; format: cell-based; settings: A549 cells infected with Adenovirus Chicago 65089
How it was run: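 Respiratory-virus panel screen on A-549 cells, with compounds supplied as DMSO solutions. CC50 is the cell inhibitory concentration at the 50% endpoint, in µM.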

unidentified adenovirus = assay: Antiviral activity against Adenovirus Chicago 65089 infected in human A549 cells; format: functional, organism-based; settings: Chicago 65089, A549
[20] = Cytotoxicity against human rhinovirus 2 infected MDCK cells; format: cell-based, Canis lupus familiaris; settings: dog, MDCK cells infected with human rhinovirus 2
rhinovirus A2 = assay: Antiviral activity against human rhinovirus 2 infected in MDCK cells; format: functional, organism-based; settings: Rhinovirus A
[21] = Selectivity index, ratio of CC50 for ARS coronavirus Urbani infected African green monkey Vero 76 cells to EC50 for antiviral activity against ARS coronavirus Urbani infected in African green monkey Vero 76 cells; format: toxicity, cell-based; settings: Vero 76 cells infected with SARS coronavirus Urbani, read-out: Ratio CC50/EC50

Compound	selectivity ratio [1]	selectivity ratio [2]	CC50 [3] [µM]	EC50 [4] [µM]	selectivity ratio [5]	EC50 [6] [µM]	CC50 [7] [µM]	selectivity ratio [8]	CC50 [9] [µM]	CC50 [10] [µM]	EC50 [11] [µM]	EC50 (Influenza B virus) [µM]	inhibition at 20 µM (Hepatitis C virus) [%]	CC50 [12] [µM]	response, % of control at 20 µM [13] [%]	selectivity ratio at 20 µM [14]	EC50 (Hepatitis B virus) [µM]	EC90 (Hepatitis B virus) [µM]	other results
CC(C)C1=C[C@]23CC[C@@H]4[C@](C)(CCC[C@@]4(C)C(=O)O)[C@H]2C[C@H]1[C@H]1C(=O)OC(=O)[C@H]13	1.1	1.5	35	31	1.2	32	36	1.3	44	48	37	27	–	–	–	–	–	–	–
CC(C)C1=C[C@@]23CC[C@@H]4[C@](C)(CCC[C@@]4(C)C(=O)O)[C@H]2C[C@@H]1[C@H]1C(=O)CCC(=O)[C@H]13	–	–	–	–	1.1	–	34	4	36	–	32	8.6	0	62	88	< 1	> 10	> 10	–
COC(=O)[C@]1(C)CCC[C@]2(C)[C@H]3C[C@H]4C(C(C)C)=C[C@]3(CC[C@H]21)[C@@H]1C(=O)[C@H]2O[C@H]2C(=O)[C@@H]14	1	1.2	3.3	29	–	3.2	3.3	1	23	34	> 23	3.2	–	–	–	–	–	–	–
COC(=O)[C@]1(C)CCC[C@]2(C)[C@H]3C[C@H]4C(C(C)C)=C[C@]3(CC[C@H]21)[C@@H]1/C(=N/O)CCC2(OCCO2)[C@@H]14	1	–	3.3	> 2.9	1	3.2	3.2	1	3.3	2.9	3.2	3.2	97.9	20	0.2	< 1	> 10	> 10	EC50 [15]: > 2.4 µM; EC50 (human papillomavirus 11): > 50 µM; CC50 [16]: < 50 µM; selectivity ratio [17]: 1; CC50 [18]: 2.4 µM; CC50 [19]: 9.8 µM; EC50 (unidentified adenovirus): > 9.8 µM; CC50 [20]: 3.2 µM; EC50 (rhinovirus A2): 3.2 µM
COC(=O)[C@H](C)NC(=O)[C@]1(C)CCC[C@]2(C)[C@H]3C[C@H]4C(C(C)C)=C[C@]3(CC[C@H]21)[C@@H]1C(=O)OC(=O)[C@@H]14	1	1.1	33	32	1	32	33	1	33	34	32	32	–	–	–	–	–	–	–
COC(=O)[C@H](CCSC)NC(=O)[C@]1(C)CCC[C@]2(C)[C@H]3C[C@H]4C(C(C)C)=C[C@]3(CC[C@H]21)[C@@H]1C(=O)OC(=O)[C@@H]14	1	1.1	32	31	–	32	32	1	30	34	> 30	32	–	–	–	–	–	–	–
COC(=O)[C@]1(C)CCC[C@]2(C)[C@H]3C[C@H]4C(C(C)C)=C[C@]3(CC[C@H]21)[C@@H]1C(=O)CCC(=O)[C@@H]14	–	–	> 100	> 100	–	> 100	> 100	> 3.1	> 100	> 100	> 100	32	–	–	–	–	–	–	–
COC(=O)[C@]1(C)CCC[C@]2(C)[C@H]3C[C@H]4C(C(C)C)=C[C@]3(CC[C@H]21)[C@@H]1C(=O)CC[C@H](OC(=O)c2cccnc2)[C@@H]14	1	1.1	3.2	32	1	3.2	3.2	1	33	35	32	3.2	–	–	–	–	–	–	–
COC(=O)[C@]1(C)CCC[C@]2(C)[C@H]3C[C@H]4C(C(C)C)=C[C@]3(CC[C@H]21)[C@@H]1C(=O)CC[C@H](OC(=O)/C=C/c2ccccc2)[C@@H]14	–	1.1	9	31	–	> 9	24	2.4	17	35	> 17	10	–	–	–	–	–	–	–
COC(=O)[C@]1(C)CCC[C@]2(C)[C@H]3C[C@H]4C(C(C)C)=C[C@]3(CC[C@H]21)[C@H]1[C@@H]4[C@@H](OC(=O)CCC(=O)O)CC[C@@H]1OC(=O)CCC(=O)O	1	–	3.2	–	–	3.2	3.4	1.1	–	–	–	3.1	96.6	21	6.4	< 1	> 10	> 10	EC50 [15]: 3.2 µM; EC50 (human papillomavirus 11): > 50 µM; CC50 [16]: < 50 µM; selectivity ratio [17]: 1.1; selectivity ratio [21]: 1.1; CC50 [18]: 3.6 µM; CC50 [19]: 10 µM; EC50 (unidentified adenovirus): > 10 µM; CC50 [20]: 33 µM; EC50 (rhinovirus A2): 31 µM
COC(=O)[C@]1(C)CCC[C@]2(C)[C@H]3CC4C(C(C)C)=C[C@]3(CC[C@H]21)[C@@H]1NC(=O)CC[C@H](O)[C@H]41	–	1	28	32	–	> 28	35	1.5	28	33	> 28	24	97.3	58	102	> 1	> 10	> 10	EC50 [15]: 6.3 µM; EC50 (human papillomavirus 11): < 50 µM; CC50 [16]: < 50 µM; selectivity ratio [21]: 5.1; CC50 [18]: 32 µM; CC50 [19]: 29 µM; EC50 (unidentified adenovirus): > 29 µM; CC50 [20]: 28 µM; EC50 (rhinovirus A2): > 28 µM
COC(=O)[C@]1(C)CCC[C@]2(C)[C@H]3C[C@H]4C(=C(C)C)C5O[C@@]6(O)CCC(=O)[C@H]4[C@@H]6[C@@]53CC[C@H]21	–	–	–	–	–	–	–	–	–	–	–	–	68.4	59	–	> 1	> 10	> 10	response, % of control ([13]; huh-7, 20 µM): 151.2%
